Source: ChEMBL document CHEMBL3580647, “Discovery of potent indenoisoquinoline topoisomerase I poisons lacking the 3-nitro toxicophore” (J Med Chem, 2015)

Key:
[1] = target: T1, DNA topoisomerase 1 (Homo sapiens) (UniProt P11387); assay: Inhibition of recombinant topoisomerase 1 (unknown origin) assessed as DNA cleavage using 3'-[32P]-labeled 117-bp DNA oligonucleotide at 1 uM by PAGE assay; design: Activity: scale not given: the % may be the effect or the level left
T1 sequence (whole entry): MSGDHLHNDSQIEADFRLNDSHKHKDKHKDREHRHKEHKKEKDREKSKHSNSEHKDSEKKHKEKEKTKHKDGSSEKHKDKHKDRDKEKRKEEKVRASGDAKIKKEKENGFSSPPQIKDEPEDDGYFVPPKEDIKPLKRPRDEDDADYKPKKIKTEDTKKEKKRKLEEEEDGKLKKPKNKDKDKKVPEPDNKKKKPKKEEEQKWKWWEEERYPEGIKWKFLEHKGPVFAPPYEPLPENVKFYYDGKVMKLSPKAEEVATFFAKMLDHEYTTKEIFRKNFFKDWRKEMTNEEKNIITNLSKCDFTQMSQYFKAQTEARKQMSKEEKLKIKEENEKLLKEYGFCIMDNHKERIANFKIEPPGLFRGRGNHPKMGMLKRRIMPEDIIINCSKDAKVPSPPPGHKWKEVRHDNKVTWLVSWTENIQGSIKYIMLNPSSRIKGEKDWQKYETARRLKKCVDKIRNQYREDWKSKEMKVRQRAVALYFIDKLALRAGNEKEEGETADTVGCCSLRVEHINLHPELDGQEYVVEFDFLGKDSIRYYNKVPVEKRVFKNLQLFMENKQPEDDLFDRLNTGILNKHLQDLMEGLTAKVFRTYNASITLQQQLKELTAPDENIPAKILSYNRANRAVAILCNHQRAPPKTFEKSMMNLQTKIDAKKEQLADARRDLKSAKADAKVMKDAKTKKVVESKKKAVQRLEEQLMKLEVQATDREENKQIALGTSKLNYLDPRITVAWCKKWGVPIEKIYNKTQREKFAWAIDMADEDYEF
Outline: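 Approx. 2 nM 3′-[³²P]-labeled double-stranded DNA incubated with recombinant Top1 and compound at 0.1, 1, 10 or 100 μM for 20 min at 25 °C. Stopped with 0.5% SDS and run on a denaturing gel. […] Run twice.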

[2] = target: Tyrosyl-DNA phosphodiesterase 1 (Homo sapiens, UniProt Q9NUW8); assay: Inhibition of recombinant TPD1 (unknown origin) activity using 3'-phosphotyrosine-containing 5'-[32P]-labeled single-stranded DNA oligonucleotide by PAGE assay
[3] = target: T2, Tyrosyl-DNA phosphodiesterase 2 (Homo sapiens, UniProt O95551); assay: Inhibition of human recombinant TPD2 activity using 5'phosphotyrosine-containing 19-mer single-stranded oligonucleotide DNA substrate by PAGE assay
T2 sequence (O95551 whole entry): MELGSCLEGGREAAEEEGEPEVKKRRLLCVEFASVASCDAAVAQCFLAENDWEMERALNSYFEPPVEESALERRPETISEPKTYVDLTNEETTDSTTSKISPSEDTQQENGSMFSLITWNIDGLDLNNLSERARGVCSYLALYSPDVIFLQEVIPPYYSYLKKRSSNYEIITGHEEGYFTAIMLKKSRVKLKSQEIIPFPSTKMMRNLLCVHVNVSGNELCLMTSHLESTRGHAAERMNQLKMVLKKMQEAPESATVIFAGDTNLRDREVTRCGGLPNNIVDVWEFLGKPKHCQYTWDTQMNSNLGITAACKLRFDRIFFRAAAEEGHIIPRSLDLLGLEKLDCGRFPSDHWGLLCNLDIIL

[4] = Growth inhibition of human NCI60 cells assessed as cell growth at 10 uM; format: functional; settings: read-out: Activity
Outline: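 NCI-60 single-dose screen at 10 μM across ~60 human cancer cell lines. Reported as growth percent relative to vehicle-treated control, averaged over all lines tested as a mean growth percent.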

HCT-116 = assay: Growth inhibition of human HCT116 cells by five-dose growth inhibition assay; format: functional
[5] = Growth inhibition of human SF539 cells by five-dose growth inhibition assay; format: functional; settings: SF-539
UACC-62 = assay: Growth inhibition of human UACC62 cells by five-dose growth inhibition assay; format: functional
OVCAR-3 = assay: Growth inhibition of human OVCAR3 cells by five-dose growth inhibition assay; format: functional
SN12C = assay: Growth inhibition of human SN12C cells by five-dose growth inhibition assay; format: functional
MCF7 = assay: Growth inhibition of human MCF7 cells by five-dose growth inhibition assay; format: functional

Chain of Tyrosyl-DNA phosphodiesterase 1 (Q9NUW8 whole entry): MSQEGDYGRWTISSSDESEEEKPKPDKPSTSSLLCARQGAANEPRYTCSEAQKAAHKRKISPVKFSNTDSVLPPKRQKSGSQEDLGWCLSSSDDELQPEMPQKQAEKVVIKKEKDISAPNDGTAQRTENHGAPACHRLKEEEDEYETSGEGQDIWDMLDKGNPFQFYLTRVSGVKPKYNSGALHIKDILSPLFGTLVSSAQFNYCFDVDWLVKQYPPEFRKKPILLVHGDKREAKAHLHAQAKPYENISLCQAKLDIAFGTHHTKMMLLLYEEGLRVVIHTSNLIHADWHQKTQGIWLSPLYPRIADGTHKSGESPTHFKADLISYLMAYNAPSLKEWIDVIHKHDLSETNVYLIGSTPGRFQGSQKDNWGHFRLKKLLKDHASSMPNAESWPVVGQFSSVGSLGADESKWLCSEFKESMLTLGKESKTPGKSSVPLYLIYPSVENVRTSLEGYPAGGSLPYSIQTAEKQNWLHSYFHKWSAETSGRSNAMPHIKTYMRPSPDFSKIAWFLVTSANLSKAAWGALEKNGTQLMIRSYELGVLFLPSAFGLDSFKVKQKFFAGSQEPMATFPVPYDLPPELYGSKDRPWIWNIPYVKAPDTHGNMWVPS

Activity [1]: 50%
IC50 [2]: > 111 µM
IC50 [3]: > 111 µM
GI50 (HCT-116): 0.631 µM
GI50 (OVCAR-3): 5.27 µM
GI50 (MCF7): 0.331 µM
SMILES: O=C1c2ccccc2-c2c1c1ccc(I)cc1c(=O)n2C[C@H](O)CO
growth at 10 µM [4]: 39.7%
GI50 [5]: 3.02 µM
GI50 (UACC-62): 2.14 µM
GI50 (SN12C): 4.27 µM
